Most compounds without a hit are left out; they make up all but 0.55% or so of the library.
OXTR agonist = human OXTR agonists, primary screen, fluorescence, CHO-OTR cells, Fluo-8 calcium; AID 2435, 2010; Fluo-8 calcium fluorescence; normalized: DMSO 0%, oxytocin 100%; 320,000 compounds, 0.32% hits; activation, % at 3 µM; Oxytocin receptor (Homo sapiens), P30559;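 active = activation above the mean of all tested compounds plus 3 SD, cutoff set per screening run, cut at about 20% in these data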;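 note: peak over basal fluorescence ratio from a 100 s FLIPR kinetic read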
OXTR potentiator = human OXTR potentiators, primary screen, fluorescence, CHO-OTR cells, Fluo-8 calcium; AID 2445, 2010; activation, % at 3 µM; 320,000 compounds, 0.061% hits; Fluo-8 calcium fluorescence, potentiator mode; 0% = oxytocin EC15, 100% = EC100;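 active = activation above that plate's cutoff, the mean activation of tested compounds plus 3 SD, cut at about 6.6% in these data, passing the limit was not always enough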;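 note: 100% uses oxytocin at 75 nM as the full agonist control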
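System: human OTR in CHO cells / Also added: sub-maximal oxytocin, roughly EC15 / Control set: EC15 oxytocin low, 75 nM oxytocin high / Schedule: 6 min compound pre-incubation at room temperature, 100 s kinetic read / Compound: single-point 3.0 µM / Replication: singlicate / Technique: Fluo-8 calcium dye fluorescence / Read-out basis: % activation of max/min ratio relative to oxytocin controls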
V1R ag counter = agonists of human V1a receptor, primary screen, counter-screen for OXTR agonist project, fluorescence, CHO-V1R cells; Vasopressin V1a receptor (Homo sapiens), P37288; Fluo-8 calcium fluorescence, agonist mode; 0% DMSO, 100% 3 nM vasopressin; activation, % at 3 µM; 320,000 compounds, 0.25% hits; AID 2797, 2010;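 active = activation above the mean activation of all tested compounds plus 3 SD, per screening run, cut at about 20% in these data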;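 note: signal is peak over basal fluorescence ratio across a 100 second FLIPR read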
Target sequence (P37288 whole entry, looked up): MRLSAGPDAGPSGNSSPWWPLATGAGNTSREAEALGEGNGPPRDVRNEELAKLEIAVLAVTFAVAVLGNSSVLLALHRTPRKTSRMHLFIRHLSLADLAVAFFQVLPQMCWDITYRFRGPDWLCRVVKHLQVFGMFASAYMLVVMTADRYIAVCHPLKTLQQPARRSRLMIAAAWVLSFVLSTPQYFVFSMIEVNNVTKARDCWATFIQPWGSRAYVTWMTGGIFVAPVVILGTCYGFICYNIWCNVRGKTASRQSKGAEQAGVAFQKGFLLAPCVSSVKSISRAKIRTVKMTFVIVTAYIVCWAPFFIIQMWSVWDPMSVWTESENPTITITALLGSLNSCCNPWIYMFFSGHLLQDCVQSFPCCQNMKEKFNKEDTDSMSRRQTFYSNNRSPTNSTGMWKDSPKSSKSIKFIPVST
TRPML3 ag = human TRPML3 channel agonists, primary screen, cell-based, HEK293 TRPML3-YFP, Fluo-8 calcium fluorescence, 3 µM. 100% = the carbachol control signal. 220,000 compounds, 0.29% hits. activation, % at 3 µM. AID 1448, 2008;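 active = activation above its plate's cutoff, the mean activation of the plate's test wells plus 3 SD, cut at about 12% in these data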;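 note: 0% = DMSO only wells and 100% = carbachol wells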
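Material: TRPML3-YFP stable HEK293 cells | Dosing: One concentration, 3 µM nominal, 0.3% DMSO | Timing: 125 s total fluorescence read per well | Technique: Fluo-8 calcium dye fluorescence, ex 470-495, em 515-575 nm | Measure: Percent activation from peak-to-basal fluorescence ratio, scaled between DMSO and carbachol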
zfTRPN1 agonist = zebrafish TRPN1 channel agonists, primary screen, cell-based, HEK293, calcium fluorescence. activation, % at 3 µM. 220,000 compounds, 0.18% hits. HEK293 zebrafish TRPN1-YFP, Fluo-8 calcium fluorescence; 100% = response to 87 µM carbachol. AID 1424, 2008;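 active = activation above its plate's cutoff, the mean activation of test wells on that plate plus 3 SD, cut at about 19% in these data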;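 note: 0% = DMSO alone and 100% = 87 µM carbachol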
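System: zebrafish TRPN1-YFP in HEK293 cells / Dosing: 3 µM single point / Timing: dye loading 1 h at 37 °C, then 30 min room temperature / Signal: Fluo-8 calcium fluorescence, excitation 470-495 nm, emission 515-575 nm / Read-out basis: percent activation from peak over basal fluorescence ratio, control-normalized / Control set: high carbachol 87 µM, low DMSO alone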
Starred values were filed as active, the others as inactive.

`Fc1ccc(-c2[nH]ncc2CN(CC2CCC2)CC2CCCO2)c(F)c1` (stereo unspecified) gave OXTR agonist 0.1, OXTR potentiator -10.2, V1R ag counter 0.6, TRPML3 ag 0.0 and zfTRPN1 agonist -0.3.
Screening O=C(NCc1ccc(F)cc1)c1cccc2c1C(=O)c1ccc(N3CCC(Cc4ccccc4)CC3)cc1S2(=O)=O returned OXTR agonist 20.2*, OXTR potentiator -11.6 and V1R ag counter 27.3*.
Screening COc1cccc(C(=O)OCC(=O)Nc2cc(C)on2)c1OC returned OXTR agonist 0.3, OXTR potentiator -4.7 and V1R ag counter 1.8.
CC(C)c1cc(C(C)C)c(S(=O)(=O)N2c3ccccc3[C@@]3(Br)C[C@H]4C(=O)N[C@@H](Cc5ccccc5)C(=O)N4[C@@H]23)c(C(C)C)c1 was read as OXTR agonist -0.2, OXTR potentiator -24.5 and V1R ag counter 1.8.
`CCOc1nc(C)cc(C)c1S(=O)(=O)c1cccc(C)c1` gave OXTR agonist -1.5, OXTR potentiator -2.3, V1R ag counter -0.7, TRPML3 ag 0.2 and zfTRPN1 agonist -2.0.
CC(C)c1ccc(NC(=O)C2CCCCN2S(=O)(=O)c2ccccc2)cc1 (stereo unspecified) was read as OXTR agonist -0.3, OXTR potentiator -7.5 and V1R ag counter -0.1.
`Cc1onc(-c2ccccc2)c1C(=O)NNC(=S)NC(=O)/C=C/c1ccccc1` gave OXTR agonist 35.2*, OXTR potentiator -8.7, V1R ag counter 46.5*, TRPML3 ag 1.6 and zfTRPN1 agonist 4.0.
For COc1ccc(C(=O)NNC(=S)NC(=O)/C=C/c2cccs2)cc1 the results were OXTR agonist 3.3, OXTR potentiator -7.4, V1R ag counter 1.2, TRPML3 ag -0.4 and zfTRPN1 agonist 2.2.
Screening O=C(CSc1nc2ccccc2c(=O)n1-c1ccccc1Cl)NC1CCS(=O)(=O)C1 (stereo unspecified) returned OXTR agonist 1.0, OXTR potentiator -0.4 and V1R ag counter 0.6.
Cc1cccc(C(=O)NC(=S)NNC(=O)c2ccccc2Cl)c1 was read as OXTR agonist 71.5*, OXTR potentiator -20.8, V1R ag counter 49.5*, TRPML3 ag 12.6* and zfTRPN1 agonist 34.4*.
Screening COc1ccc(N=Nc2nc3cc(Br)c(Br)cc3n2C)c(OC)c1 returned OXTR agonist 10.0, OXTR potentiator -7.1, V1R ag counter 6.6, TRPML3 ag 19.6* and zfTRPN1 agonist 24.8*.
`COc1cccc(NC(=S)NC(=O)Cc2ccc(Cl)cc2)c1` gave OXTR agonist 24.5*, OXTR potentiator -19.2 and V1R ag counter 30.9*.
For Cc1cc(/C=C2\C(=N)N3N=C(c4ccco4)SC3=NC2=O)c(C)n1Cc1ccccc1 the results were OXTR agonist 36.1*, OXTR potentiator -17.2, V1R ag counter 54.2*, TRPML3 ag 0.4 and zfTRPN1 agonist 5.6.
For COc1ccccc1Nc1ncc(C(=O)Nc2ccc(OC)c(OC)c2)c2ccccc12 the results were OXTR agonist 2.0, OXTR potentiator -8.6, V1R ag counter 1.6, TRPML3 ag -0.1 and zfTRPN1 agonist 1.5.
Screening Cc1cc(C)cc(N(CC(=O)N2CCC(C)CC2)S(=O)(=O)c2ccccc2)c1 returned OXTR agonist -2.3, OXTR potentiator -7.0, V1R ag counter -1.5, TRPML3 ag 8.3 and zfTRPN1 agonist -1.7.
Cc1cc(C)c(O)c(NC(=S)NC(=O)Cc2ccccc2)c1 was read as OXTR agonist 31.1*, OXTR potentiator -19.8 and V1R ag counter 28.6*.
For COc1ccccc1Nc1nc(-c2ccccc2)nc2ccccc12 the results were OXTR agonist -1.6, OXTR potentiator -6.9, V1R ag counter 0.5, TRPML3 ag 1.1 and zfTRPN1 agonist 0.8.
O=C(COc1ccc(Cl)cc1)Nc1ncc([N+](=O)[O-])s1 was read as TRPML3 ag 19.9* and zfTRPN1 agonist 29.7*.
COc1cccc(-n2cnc3scc(-c4cccs4)c3c2=O)c1 was read as OXTR agonist -1.5, OXTR potentiator -7.9, V1R ag counter -1.2, TRPML3 ag -1.1 and zfTRPN1 agonist -1.8.

Bioassay records from PubChem BioAssay.
